High-throughput results: PubChem, several laboratories
NF-kB neuron act: compounds increasing NF-kB expression in human neuronal cells; NF-kB reporter expression; stronger effect = higher value; fold change at 12.5 µM; actives 1.6% (n = 190,000); in the data active = fold change above about 3.3
STAT3 activator: increases IL-6 driven STAT3 reporter signal | AID 871 | U3A cells, IL-6 STAT3-luciferase reporter, luminescence; 100% = signal with IL-6 EC80 alone | activation (% of control), % at 5.6 µM | actives 0.91% (n = 190,000);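 active = activation above the screen-wide mean of compound activation plus 3 SD, cut at about 130% in these data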;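 also: 0% = background luminescence of wells with medium and substrate only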
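Test system: human U3A cells carrying STAT3-luciferase construct; control set: IL-6-only wells as 100% reference; timing: compound pre-incubation 1 h before IL-6, then 6 h stimulation at 37 °C; also added: IL-6 stimulus at 33 ng/mL final; evaluation: % activation versus median of IL-6-stimulated wells; detection: reporter luminescence signal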
STAT1 activator: increases IFN-gamma driven STAT1 reporter signal; activation (% of control), % at 5.5 µM; NIH 3T3 STAT1-luciferase reporter, luminescence; 100% = IFN-gamma alone, no compound; actives 2.6% (n = 200,000); AID 932;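 active = activation above the screen-wide mean activation plus 3 SD, cut at about 130% in these data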;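 also: raw ratio to IFN-gamma control signal so 100% means no change and 0% no light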
STAT1 blocker: reduces IFN-gamma driven STAT1 reporter signal | NIH 3T3 STAT1-luciferase reporter, luminescence | inhibition, % at 5.5 µM | actives 0.35% (n = 200,000);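 active = inhibition above a set limit, the mean inhibition across all tested compounds plus 3 SD, cut at about 34% in these data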;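 also: 0% = IFN-gamma with DMSO and 100% = IFN-gamma with 300 µM nifuroxazide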
APP 5'UTR act: activates APP 5'UTR luciferase reporter | SH-SY5Y APP 5'UTR luciferase reporter, luminescence; zero percent = DMSO vehicle wells | activation, % at 2 µM | actives 1% (n = 190,000) | AID 1276;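 active = activation above a set limit, based on mean plus 3 SD of controls, cut at about 140% in these data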
STAT3 inh: inhibitors of IL-6 induced STAT3 signaling. inhibition, % at 5.5 µM. U3A cells, IL-6 STAT3-luciferase reporter, luminescence; host cell line lacks STAT1. actives 0.89% (n = 190,000);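 active = inhibition above the mean inhibition across all screened compounds plus 3 SD, cut at about 44% in these data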;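 also: 0% = DMSO only wells and 100% = 100 µM nifuroxazide control wells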
* marks the source's active call; other numbers are inactive results. Most compounds without a hit are left out; they make up all but 5.1% or so of the library.

For CCc1ccc(S(=O)(=O)c2n[nH]n3c2nc(=O)c2ccccc23)cc1 the results were NF-kB neuron act 1.01, STAT3 activator 100.2, STAT1 activator 101.4, STAT1 blocker -1.6, APP 5'UTR act 4.4 and STAT3 inh 3.2.
CN(C)C(CNC(=O)c1cc(S(=O)(=O)N(C)c2ccccc2)ccc1Cl)c1cccs1 (stereo not given) was read as NF-kB neuron act 0.85, STAT3 activator 106.8, STAT1 activator 92.0, STAT1 blocker 7.0, APP 5'UTR act -18.3 and STAT3 inh -5.7.
`O=C(c1ccco1)n1c(=S)nc2ccccn21` gave NF-kB neuron act 5.42*, STAT3 activator 105.8, STAT1 activator 143.6*, STAT1 blocker -47.8, APP 5'UTR act 86.6 and STAT3 inh 0.6.
COC(=O)[C@@H]1CC[C@H](C)[C@@H](c2ccc(C)cc2)N1C(=O)c1ccc(/C=N/O[C@@H](C)c2cn([C@H](CO)Cc3ccccc3)nn2)cc1 was read as NF-kB neuron act 0.47, STAT3 activator 97.5, STAT1 activator 103.5, STAT1 blocker -3.8, APP 5'UTR act -3.9 and STAT3 inh 0.2.
For COC(=O)CCn1nnc(-c2ccc(C(C)C)cc2)n1 the results were NF-kB neuron act 0.37, STAT3 activator 33.7, STAT1 activator 56.8, STAT1 blocker 47.7*, APP 5'UTR act -76.7 and STAT3 inh 84.3*.
For COc1cccc(C(=O)NCC(=O)OCC(=O)Nc2cc(OC)c([N+](=O)[O-])cc2C)c1 the results were NF-kB neuron act 1.02, STAT3 activator 101.0, STAT1 activator 102.2, STAT1 blocker -2.4, APP 5'UTR act 4.0 and STAT3 inh -5.7.
O=C(Nc1ccc(N2CCOCC2)cc1)C1CC(=O)N(c2ccc(F)cc2)C1 (stereo not given) was read as NF-kB neuron act 1.27, STAT3 activator 108.4, STAT1 activator 107.1, STAT1 blocker -9.7, APP 5'UTR act 4.2 and STAT3 inh -7.4.
Screening Nc1c(C(=O)c2ccco2)oc2ccccc12 returned NF-kB neuron act 1.02, STAT3 activator 92.0, STAT1 activator 117.5, STAT1 blocker -20.5, APP 5'UTR act -9.7 and STAT3 inh 16.7.
Screening CCOC(=O)Cc1ccc2sc(-c3ccccc3)nc2c1 returned NF-kB neuron act 9.44*, STAT3 activator 93.4, STAT1 activator 138.7*, STAT1 blocker -43.4, APP 5'UTR act 177.5* and STAT3 inh 7.8.
Screening Cc1cnc(NC(=O)c2cncc(Br)c2)s1 returned NF-kB neuron act 4.04*, STAT3 activator 79.5, STAT1 activator 135.7*, STAT1 blocker -41.1, APP 5'UTR act 181.0* and STAT3 inh 27.8.
For COc1cccc(NC(=S)N(Cc2cccc(Br)c2)CC2CCC(C(=O)O)CC2)c1 (stereo not given) the results were NF-kB neuron act 1.47, STAT3 activator 103.8, STAT1 activator 98.1, STAT1 blocker 1.2, APP 5'UTR act -15.8 and STAT3 inh 7.4.
Screening COc1ccc2c(c1)-c1nc(NC(=O)c3ccco3)sc1CC2 returned NF-kB neuron act 1.15, STAT3 activator 78.7, STAT1 activator 112.8, STAT1 blocker -14.1, APP 5'UTR act 54.2 and STAT3 inh 27.6.
Screening CCN(CC)S(=O)(=O)c1cccc(C(=O)N/N=C/c2ccc(N3CCOCC3)cc2)c1 returned NF-kB neuron act 1.07, STAT3 activator 98.0, STAT1 activator 102.5, STAT1 blocker -2.0, APP 5'UTR act 2.6 and STAT3 inh 3.1.
O=C(c1ccc(COc2ccccc2Br)o1)N1N=C(C(F)F)CC1(O)C(F)F (stereo not given) was read as NF-kB neuron act 1.14, STAT3 activator 80.7, STAT1 activator 92.9, STAT1 blocker 8.1, APP 5'UTR act -2.4 and STAT3 inh 25.6.
`Cc1nn(-c2ccc(F)cc2)c(Cl)c1/C=N/NC(=O)c1cccs1` gave NF-kB neuron act 1.22, STAT3 activator 100.2, STAT1 activator 141.9*, STAT1 blocker -46.9, APP 5'UTR act 35.2 and STAT3 inh 2.0.
Screening COc1ccc2cc(/C(C)=N/NC(=O)C3CC3)ccc2c1 returned NF-kB neuron act 2.35, STAT3 activator 103.1, STAT1 activator 146.7*, STAT1 blocker -50.2, APP 5'UTR act 66.6 and STAT3 inh -1.9.
Cc1ccc(Nc2nc3ccccc3o2)cc1F was read as NF-kB neuron act 2.63, STAT3 activator 105.7, STAT1 activator 132.7*, STAT1 blocker -35.4, APP 5'UTR act 136.2* and STAT3 inh -10.2.
CCc1nnc(NC(=O)c2oc3cc(C)c(C)cc3c2C)s1 was read as NF-kB neuron act 1.38, STAT3 activator 90.9, STAT1 activator 99.6, STAT1 blocker -0.1, APP 5'UTR act 17.0 and STAT3 inh 12.2.
O=C(CCc1ccccc1)Nc1ccccc1F was read as NF-kB neuron act 3.46*, STAT3 activator 102.2, STAT1 activator 144.4*, STAT1 blocker -45.6 and STAT3 inh -2.5.
O=C(c1cc(-c2cccc(O)c2)on1)N1CCCCC1 was read as NF-kB neuron act 6.02*, STAT3 activator 68.0, STAT1 activator 85.0, STAT1 blocker 13.6, APP 5'UTR act 196.2* and STAT3 inh 38.6.
`O=C(N/N=C/c1ccc(Br)s1)c1ccccn1` gave NF-kB neuron act 3.47*, STAT3 activator 95.3, STAT1 activator 137.4*, STAT1 blocker -41.4, APP 5'UTR act 99.6 and STAT3 inh 8.9.
`O=C(c1ccccc1)N1CCc2ccccc21` gave NF-kB neuron act 1.04, STAT3 activator 95.3, STAT1 activator 94.8, STAT1 blocker 5.6, APP 5'UTR act -5.8 and STAT3 inh 7.2.
For CCOC(=O)c1cnc2c(N=Nc3ccccc3)c(N)nn2c1N the results were NF-kB neuron act 1.62, STAT3 activator 83.7, STAT1 activator 137.5*, STAT1 blocker -42.0, APP 5'UTR act 20.4 and STAT3 inh 24.9.
Screening Cc1nc(SCC(=O)NC(C)(C#N)C2CC2)c2c(-c3cccs3)csc2n1 (stereo not given) returned NF-kB neuron act 0.82, STAT3 activator 102.5, STAT1 activator 106.5, STAT1 blocker -6.8, APP 5'UTR act 0.9 and STAT3 inh -4.6.
`Cc1cccc(NC(=O)Cc2noc3ccccc23)c1` gave NF-kB neuron act 2, STAT3 activator 112.8, STAT1 activator 139.7*, STAT1 blocker -42.2, APP 5'UTR act 38.3 and STAT3 inh -13.1.
Screening Cc1csc(NC(=O)C2CCN(C(=O)c3ccccc3C)CC2)n1 returned NF-kB neuron act 1.4, STAT3 activator 100.9, STAT1 activator 98.4, STAT1 blocker 0.5, APP 5'UTR act 10.1 and STAT3 inh 2.5.
`COC(=O)c1sc(Nc2ccccc2)nc1C` gave NF-kB neuron act 1.93, STAT3 activator 105.2, STAT1 activator 127.9, STAT1 blocker -30.4, APP 5'UTR act 34.6 and STAT3 inh -0.4.
Screening CC1(C(=O)OCC(=O)c2c[nH]c3ccccc23)CC1(Cl)Cl (stereo not given) returned NF-kB neuron act 2.33, STAT3 activator 115.2, STAT1 activator 137.7*, STAT1 blocker -41.0, APP 5'UTR act 144.6* and STAT3 inh -20.3.
